In PMC9091619 (RSC Advances, 2018):
Like-named read-outs stand apart in the source and are kept apart here.

Assays:
HL-60 (leukemia) cells = assay: In vitro cytotoxicity, MTT/MTS cell viability assay, HL-60; assay type: cell-based, human; conditions: read-out: IC50 ± SD, HL-60
In short: (§1)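 Human cancer lines from ATCC, grown in RPMI-1640 or DMEM with 10% FBS at 37 °C, 5% CO2. Seeding at 1 × 10^5 cells per mL: adherent cells 12 h before dosing, suspension cells at dosing. 48 h exposure to graded concentrations, in triplicate; cisplatin and paclitaxel as positive controls. MTS added for 4 h at 37 °C, lysis in 20% SDS–50% DMF, OD 490 nm. IC50 by Reed and Muench's method.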

[1] = tested on: SMMC-7721 (hepatoma cells); assay: In vitro cytotoxicity, MTT/MTS cell viability assay, SMMC-7721; assay type: cell-based, human; conditions: read-out: IC50 ± SD, SMMC-7721
In short: as §1

[2] = tested on: A-549 (lung cancer) cells; assay: In vitro cytotoxicity, MTT/MTS cell viability assay, A-549; assay type: cell-based, human; conditions: read-out: IC50 ± SD, A-549
In short: as §1

[3] = tested on: MCF-7 (breast cancer) cells; assay: In vitro cytotoxicity, MTT/MTS cell viability assay, MCF-7; assay type: cell-based, human; conditions: read-out: IC50 ± SD, MCF-7
In short: as §1

[4] = tested on: SW480 (colon cancer) cells; assay: In vitro cytotoxicity, MTT/MTS cell viability assay, SW480; assay type: cell-based, human; conditions: read-out: IC50 ± SD, SW480
In short: as §1

[5] = tested on: human normal pulmonary epithelial cells (BEAS-2B); assay: Growth inhibitory effect on normal cells, BEAS-2B; assay type: cell-based; conditions: for IC50: read-out: IC50 ± SD, BEAS-2B
[6] = tested on: five human cancer cell lines (HL-60, SMMC-7721, A-549, MCF-7 and SW480); assay: Cytotoxicity against the panel of five tested cancer cell lines; assay type: cell-based; conditions: for cytotoxicity against the tested cancer cell lines (in words): five tested cancer cell lines; for IC50: Homo sapiens, read-out: IC50 against all the tested cancer cell lines
In short: as §1

Compound | IC50 (HL-60 (leukemia) cells; Homo sapiens, HL-60, 48 h) | IC50 ([1]; Homo sapiens, SMMC-7721, 48 h) | IC50 ([2]; Homo sapiens, A549, 48 h) | IC50 ([3]; Homo sapiens, MCF7, 48 h) | IC50 ([4]; Homo sapiens, SW480, 48 h) | IC50 ([5]; Homo sapiens, BEAS-2B) | cytotoxicity against the tested cancer cell lines (in words) [6] | IC50 (HL-60 (leukemia) cells; HL-60 cells, 48 h exposure) | IC50 ([1]; SMMC-7721 cells, 48 h exposure) | IC50 ([2]; A-549 cells, 48 h exposure) | IC50 ([3]; MCF-7 cells, 48 h exposure) | IC50 ([4]; SW480 cells, 48 h exposure) | IC50 ([5]; BEAS-2B normal pulmonary epithelial cells) | toxicity to BEAS-2B cells (in words) ([5]; BEAS-2B normal cells) | IC50 [6]
O=c1c2ccc(O)cc2oc2cc(O)cc(O)c12 [Compound 2u, 1,3,6-Trihydroxy-9H-xanthen-9-one] | > 40 µM | > 40 µM | > 40 µM | > 40 µM | > 40 µM |  |  |  |  |  |  |  |  |  | 
COc1c(O)cc2oc3cc(O)c(CCC(C)(C)O)c(O)c3c(=O)c2c1CC=C(C)C [Compound 2n, 1,3,6-Trihydroxy-2-(3-hydroxy-3-methylbutyl)-7-methoxy-8-(3-methylbut-2-en-1-yl)-9H-xanthen-9-one] | 14.4 ± 0.05 µM | 26.3 ± 1.04 µM | 17 ± 0.77 µM | 24.6 ± 0.47 µM | 22.7 ± 2.35 µM | 29.3 ± 1.02 µM | slightly decreased activity or comparative activity |  |  |  |  |  |  |  | 
N.N.[Cl][Pt][Cl] [DDP, Cisplatin, reference compound] |  |  |  |  |  |  |  | 3.19 ± 0.18 µM | 18 ± 0.49 µM | 13.8 ± 0.74 µM | 28.4 ± 3.71 µM | 14.8 ± 2.15 µM | > 40 µM |  | 
COc1c(O)cc2oc3cc(O)c(CCC(C)C)c(O)c3c(=O)c2c1CC(O)C(C)(C)O (stereo not drawn) [Compound 2e, 1,3,6-Trihydroxy-2-isopentyl-7-methoxy-8-(2,3-dihydroxy-3-methylbutyl)-9H-xanthen-9-one] | 18.7 ± 0.23 µM | > 40 µM | > 40 µM | > 40 µM | > 40 µM | > 40 µM |  |  |  |  |  |  |  | non-cytotoxic | 
COc1c(O)cc2oc3cc(O)c(CC(O)C(C)(C)O)c(O)c3c(=O)c2c1CCC(C)C (stereo not drawn) [Compound 2d, 1,3,6-Trihydroxy-2-(2,3-dihydroxy-3-methylbutyl)-7-methoxy-8-isopentyl-9H-xanthen-9-one] | 21.6 ± 2.41 µM | 26.9 ± 3.75 µM | 36 ± 0.99 µM | > 40 µM | > 40 µM | > 40 µM | slightly decreased activity or comparative activity |  |  |  |  |  |  |  | 
COc1cc2oc3cc(OC)c(OC)c(CC=C(C)C)c3c(=O)c2c(OC)c1CC(OC)C(C)(C)OC (stereo not drawn) [Compound 2i, 2-(2,3-Dimethoxy-3-methylbutyl)-1,3,6,7-tetramethoxy-8-(3-methylbut-2-en-1-yl)-9H-xanthen-9-one] | > 40 µM | > 40 µM | > 40 µM | > 40 µM | > 40 µM |  | disappearance of cytotoxicity |  |  |  |  |  |  |  | 
COc1c(O)cc2oc3cc(O)c(CC(O)C(C)(C)O)c(O)c3c(=O)c2c1CC=C(C)C (stereo not drawn) [Compound 2a, 1,3,6-Trihydroxy-2-(2,3-dihydroxy-3-methylbutyl)-7-methoxy-8-(3-methyl-2-butenyl)xanthone] | 18.2 ± 0.48 µM | 23.4 ± 1.29 µM | 19.8 ± 1.42 µM | 23.7 ± 0.64 µM | > 40 µM | 18.3 ± 0.51 µM | slightly decreased activity or comparative activity |  |  |  |  |  |  |  | 
Mangostanin [Compound 2m] |  |  |  |  |  |  | slightly decreased activity or comparative activity | > 40 µM |  | > 40 µM | > 40 µM | > 40 µM |  |  | 
COc1c(O)cc2oc3cc(O)c(CC(O)C(C)(C)O)c(O)c3c(=O)c2c1CC(O)C(C)(C)O (stereo not drawn) [Compound 2c, 1,3,6-Trihydroxy-7-methoxy-2,8-bis(2,3-dihydroxy-3-methylbutyl)-9H-xanthen-9-one] | > 40 µM | > 40 µM | > 40 µM | > 40 µM | > 40 µM |  | completely disappeared |  |  |  |  |  |  |  | > 40 µM
COc1c(O)cc2oc3cc(O)c(CC=C(C)C)c(O)c3c(=O)c2c1CC1OC1(C)C (stereo not drawn) [Compound 2l, 1-((3,3-Dimethyloxiran-2-yl)methyl)-3,6,8-trihydroxy-2-methoxy-7-(3-methylbut-2-en-1-yl)-9H-xanthen-9-one] | > 40 µM | > 40 µM | > 40 µM | > 40 µM | > 40 µM |  |  |  |  |  |  |  |  |  | > 40 µM
COc1c(O)cc2oc3cc(O)c(CC=C(C)C)c(O)c3c(=O)c2c1CC(O)C(C)(C)O (stereo not drawn) [Compound 2b, 1,3,6-Trihydroxy-2-(3-methyl-2-butenyl)-7-methoxy-8-(2,3-dihydroxy-3-methylbutyl)xanthone] | > 40 µM | > 40 µM | > 40 µM | > 40 µM | > 40 µM |  |  |  |  |  |  |  |  |  | > 40 µM
COc1cc2oc3cc(OC)c(OC)c(CCC(C)C)c3c(=O)c2c(OC)c1CC(OC)C(C)(C)OC (stereo not drawn) [Compound 2j, 2-(2,3-Dimethoxy-3-methylbutyl)-8-isopentyl-1,3,6,7-tetramethoxy-9H-xanthen-9-one] | > 40 µM | > 40 µM | > 40 µM | > 40 µM | > 40 µM |  | disappearance of cytotoxicity |  |  |  |  |  |  |  | 
COc1cccc2c1C(=O)c1c(O)c3c(c(O)c1C2=O)C[C@@](O)(C(=O)CO)C[C@@H]3O[C@H]1C[C@H](N)[C@H](O)[C@H](C)O1 [ADM, Adriamycin, reference compound] | 0.14 µM | 0.9 ± 0.03 µM | 0.3 ± 0.01 µM | 0.9 ± 0.02 µM | 0.11 ± 0.01 µM | > 40 µM |  |  |  |  |  |  |  |  | 
